Results: ChEMBL document CHEMBL1134010, “Syntheses and antifungal activities of novel 3-amido bearing pseudomycin analogues” (Bioorg Med Chem Lett, 2001)
Converted amounts (≈) assume the structure as drawn. Positions of bridges follow the written chain, without caps; N, C: chain ends. Non-standard residues stand in square brackets, D forms with d. Residues, ends and D or L forms follow the SMILES beside them. *: point of attachment. Tetradecanoyl(3R-OH) = CCCCCCCCCCC[C@@H](O)CC(=O)*; Asp(3S-OH) = N[C@H](C(=O)O)[C@H](O)C(=O)O; Thr(4-Cl) = N[C@H](C(=O)O)[C@H](O)CCl; aThr = C[C@H](O)[C@H](N)C(=O)O; dDab = NCC[C@@H](N)C(=O)O; Dab = NCC[C@H](N)C(=O)O; Dhb = C/C=C(\N)C(=O)O

Assays:
[1] = test system: Cryptococcus neoformans; test: In vitro minimum inhibitory concentration (MIC) against Cryptococcus neoformans.; type: functional
In short: (§1)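 Tested against Candida albicans, Cryptococcus neoformans and Aspergillus fumigatus, with PSB as positive control. MIC is taken as the lowest drug concentration giving 90–100% inhibition of visible growth relative to drug-free controls.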

[2] = test system: Mus musculus; test: Toxicity at a dose of 100 mg/kg in mice; Death; details: in vivo
[3] = test system: Mus musculus; test: Survival extension of the mice against Aspergillosis infection at a dose of 20 mg/kg; type: functional
[4] = test system: Candida albicans; test: In vitro minimum inhibitory concentration (MIC) against Candida albicans.; type: functional; in short: as §1
[5] = test system: Aspergillus fumigatus; test: In vitro minimum inhibitory concentration (MIC) against Aspergillus fumigatus.; type: functional; in short: as §1
[6] = test system: Mus musculus; test: Toxicity at a dose of 75 mg/kg in mice; Death; details: in vivo
[7] = test system: Mus musculus; test: Toxicity at a dose of 125 mg/kg in mice; Death; details: in vivo
[8] = test system: Mus musculus; test: In vivo efficacy against murine systemic Cryptococosis by intraperitoneal administration; type: functional; details: ip
In short: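 Murine systemic cryptococcosis, ip dosing BID ×4 at 5.0, 1.25, 0.312 and 0.078 mg/kg. ED50 is the dose giving 50% survival relative to untreated infected animals.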

[9] = test system: Rattus norvegicus; test: Toxicity at a dose of 50 mg/kg in rats; Death; type: organism-based; design: dose 50 mg/kg; details: in vivo
[10] = test system: Mus musculus; test: In vivo efficacy against murine Candidiasis dosed four times by intraperitoneal administration post-infection using Reed and Muench method; Toxic; type: functional, organism-based

SMILES | MIC [1] [µg/mL] | Toxicity [2] | Survival extension [3] [%] | MIC [4] [µg/mL] | MIC [5] [µg/mL] | Toxicity [6] | Toxicity [7] | ED50 [8] [mg/kg] | Toxicity [9] | ED50 [10]
C/C=C1\NC(=O)[C@H]([C@H](C)O)NC(=O)[C@H](CCN)NC(=O)[C@H](CCCCN)NC(=O)[C@H](CC(=O)O)NC(=O)[C@@H](CCN)NC(=O)[C@@H](NC(=O)C[C@H](O)CCCCCCCCCCC)COC(=O)[C@H]([C@H](O)CCl)NC(=O)[C@H]([C@H](O)C(=O)O)NC1=O [PSEUDOMYCIN B] ({Tetradecanoyl(3R-OH)}-S[dDab]DK[Dab][aThr][Dhb][Asp(3S-OH)][Thr(4-Cl)]; ester 1-C) | 0.01 (≈ 0.00828 µM) | Death | 46 | 0.625 (≈ 0.517 µM) | > 20 | Death | Death | 1.8 | Death | 
C/C=C1\NC(=O)[C@H]([C@H](C)O)NC(=O)[C@H](CCN)NC(=O)[C@H](CCCCN)NC(=O)[C@H](CC(=O)NCCCCCCC)NC(=O)[C@@H](CCN)NC(=O)[C@@H](NC(=O)C[C@H](O)CCCCCCCCCCC)COC(=O)[C@H]([C@H](O)CCl)NC(=O)[C@H]([C@H](O)C(=O)O)NC1=O | 0.312 (≈ 0.239 µM) |  |  | 20 (≈ 15.3 µM) | > 20 |  |  |  |  | Toxic
